This is a sample that favours compounds with a hit; in the whole collection about 1.5% have one here.
PREPL inhibitor = PREPL enzyme inhibitors, primary screen, biochemical, fluorescence polarization. recombinant PREPL, fluorescence polarization activity-based probe. inhibition, % at 5.96 µM. 320,000 compounds, 0.68% hits. AID 2751, 2010; in the data active = inhibition above about 43%
UBC13 polyUb = UBC13 polyubiquitin chain formation inhibitors, primary screen, biochemical, TR-FRET, uHTS; inhibition, % at 20 µM; AID 485273, 2010; Ubiquitin-conjugating enzyme E2 N (Homo sapiens), P61088; 330,000 compounds, 0.47% hits; in the data active = inhibition above about 45%, passing the limit was not always enough
Target sequence (P61088 whole entry, looked up): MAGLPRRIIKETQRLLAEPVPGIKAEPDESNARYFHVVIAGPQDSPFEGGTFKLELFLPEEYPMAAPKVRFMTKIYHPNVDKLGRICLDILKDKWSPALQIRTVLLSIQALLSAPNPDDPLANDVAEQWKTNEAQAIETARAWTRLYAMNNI
Apaf-1 inh = inhibitors of human Apaf-1 apoptosome, primary screen, biochemical, DEVD-Rh110 fluorescence, uHTS | Apoptotic protease-activating factor 1 (Homo sapiens), O14727 | reconstituted apoptosome caspase-3 activity | inhibition, % at 20 µM | 330,000 compounds, 0.71% hits; active = inhibition of at least 40% at 20 µM
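Material: cell-free apoptosome with Apaf-1, procaspase-3 and caspase-9; Buffer or medium: Hepes pH 7.5 with detergent and BSA; Reagent: cytochrome c trigger plus (Z-DEVD)2-Rh110 caspase-3 substrate; Times: compound with Apaf-1, dATP, procaspase-3 30 min, then 50 min reaction, room temperature; Technique: Rh110 fluorescence intensity.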
UCH37 inh = inhibitors of human UCH37 deubiquitinase, primary screen, biochemical, Ub-AMC cleavage, fluorescence; 330,000 compounds, 0.33% hits; Ubiquitin carboxyl-terminal hydrolase isozyme L5 (Homo sapiens), Q9Y5K5; inhibition, % (no concentration beside the values); purified proteasome/UCH37;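 active = mean inhibition over replicate wells above about 20%, limit read from the data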
Target sequence (Q9Y5K5 whole entry, looked up): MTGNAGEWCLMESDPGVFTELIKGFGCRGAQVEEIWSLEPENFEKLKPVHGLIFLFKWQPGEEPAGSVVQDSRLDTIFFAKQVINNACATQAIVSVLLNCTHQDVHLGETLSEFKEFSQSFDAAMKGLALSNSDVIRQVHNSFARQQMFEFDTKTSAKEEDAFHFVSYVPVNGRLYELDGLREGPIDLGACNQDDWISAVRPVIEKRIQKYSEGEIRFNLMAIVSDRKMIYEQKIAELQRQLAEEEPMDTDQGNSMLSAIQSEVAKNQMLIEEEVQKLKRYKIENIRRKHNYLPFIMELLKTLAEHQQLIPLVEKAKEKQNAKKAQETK
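Schedule: 30 min plus 25 min, room temperature / Material: human UCH37 within purified proteasomes / Technique: AMC fluorescence intensity at 355/460 nm / Buffer or medium: pH 7.4 Tris-HCl (50 mM) with ovalbumin, ATP-MgCl2, DTT / Controls: wells without proteasome as full block, compound-free enzyme plus substrate as uninhibited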
Each line names hits and unclear results; the compound was inactive in the other large screens.

O=C(OC[C@H]1O[C@@H](OC(=O)c2cc(O)c(O)c(OC(=O)c3cc(O)c(O)c(O)c3)c2)[C@H](OC(=O)c2cc(O)c(O)c(OC(=O)c3cc(O)c(O)c(O)c3)c2)[C@@H](OC(=O)c2cc(O)c(O)c(OC(=O)c3cc(O)c(O)c(O)c3)c2)[C@@H]1OC(=O)c1cc(O)c(O)c(OC(=O)c2cc(O)c(O)c(O)c2)c1)c1cc(O)c(O)c(OC(=O)c2cc(O)c(O)c(O)c2)c1	PREPL inhibitor 104.2 (no result: UBC13 polyUb, Apaf-1 inh, UCH37 inh)
Nc1cccc(C(=O)OCC(=O)NC2CCCc3ccccc32)c1 (stereo not drawn)	none
COc1cccc(C=NNC(=O)CCc2c(C)n[nH]c2C)c1	UCH37 inh 28.7 (no result: PREPL inhibitor, UBC13 polyUb, Apaf-1 inh)
Cc1ccc2nc(C)cc(SCC(=O)NN=Cc3ccco3)c2c1	none (no result: PREPL inhibitor, UBC13 polyUb, Apaf-1 inh)
O=C(O)C/C(=C\c1ccc(N2CCOCC2)c([N+](=O)[O-])c1)c1nc2ccccc2s1	none
CCOc1ccccc1Nc1nc(-c2sc(NC(=O)c3ccccc3)nc2C)cs1	UBC13 polyUb 69.3 (no result: UCH37 inh)
Cc1ccc(OCC(O)Cn2c(=N)n(CCN3CCCCC3)c3ccccc32)cc1 (stereo not drawn)	none
COc1ccc(C(CNC(=O)c2cc3ccccc3o2)N2CCCC2)cc1 (stereo not drawn)	none
COC(=O)CCC/C=C1/SCC(NC(=O)c2ccccc2)C1=NO (stereo not drawn)	none (no result: PREPL inhibitor, UBC13 polyUb, Apaf-1 inh)
CN(C(=O)c1ccc(NC(=O)Cc2cccc(NC(=O)C3CCN(C(=O)C4CCCC4)CC3)c2)cc1)C1CCCC1	UCH37 inh 21.9
CCCc1ccc(OCc2ccc(C(=O)O)o2)c(OC)c1	none
Oc1ccc(C=NNc2nn3cnnc3c3ccccc23)cc1	none (no result: PREPL inhibitor, UBC13 polyUb, Apaf-1 inh)
Cc1ccc(C)c(N2CCN(c3ccc4cc(S(=O)(=O)N5CCCCC5)ccc4n3)CC2)c1	UBC13 polyUb inconclusive
O=C(c1ccccc1)[C@@H]1[C@@H](C(=O)c2ccc(F)cc2)[C@@]2(C(=O)Nc3ccccc32)[C@H]2c3ccccc3C=CN12	Apaf-1 inh 63.7 (no result: UCH37 inh)
Cc1ccc(C=NNC(=O)c2nn(C)cc2Cl)cc1	none (no result: PREPL inhibitor, UBC13 polyUb, Apaf-1 inh)
Cc1cccc(C)c1-n1c(C)cc(C=NNC(=O)CC(=O)NC2CCCCC2)c1C	none (no result: PREPL inhibitor, UBC13 polyUb, Apaf-1 inh)
CCCCNC(=O)C(C1CCCCC1)N(CCN(C)C)C(=O)CCCN1C(=O)NC(c2ccc(-c3ccccc3)cc2)C(C(=O)OCc2ccccc2)=C1C (stereo not drawn)	Apaf-1 inh 64.3 (no result: PREPL inhibitor, UBC13 polyUb)
O=C(O)CCC1c2cc3c4cc2OC2Oc5cc6c(cc51)C(CCC(=O)O)c1cc5c7cc1OC(O6)c1cc6cc(c1)Oc1cc(cc(C(=O)O)c1)Oc1cc8cc(c1)C(Oc1cc(c(cc1C5CCC(=O)O)C3CCC(=O)O)OC(O4)c1cc(cc(c1)Oc1cc(cc(C(=O)O)c1)O8)Oc1cc(cc(C(=O)O)c1)Oc1cc(cc2c1)Oc1cc(cc(C(=O)O)c1)O6)O7 (stereo not drawn)	UBC13 polyUb 121.8, Apaf-1 inh 98.7 (no result: UCH37 inh)
C[C@H]1COC(=O)[C@H](Cc2ccc(F)cc2)CC/C=C/C[C@@H](CC(=O)N[C@@H](CO)Cc2ccccc2)C(=O)N1	none
COc1ccc(-c2csc(/C(C#N)=C\c3ccc(O)c([N+](=O)[O-])c3)n2)cc1OC	UCH37 inh 20.8
CC(C)[C@H](CO)N(Cc1cccc(F)c1)c1nc(Nc2cccc(Cl)c2)c2ncn(C(C)C)c2n1	none
Cc1ccc(N/N=C2\CC(=O)c3ccccc32)cc1Cl	Apaf-1 inh 76.5 (no result: UCH37 inh)
COc1cccc(C=Nn2cnc3c(cnn3-c3ccccc3)c2=O)c1	none (no result: PREPL inhibitor, UBC13 polyUb, Apaf-1 inh)
CCOC(=O)C1CCN(c2nc(N)c3c(N)nc(SCC(=O)O)cc3c2C#N)CC1	none (no result: PREPL inhibitor, UBC13 polyUb, Apaf-1 inh)
N#CC1=C(N)OC2=C(C(=O)CCC2)[C@]12C(=O)N(CC(N)=O)c1ccccc12	none
CCOc1ccc(S(=O)(=O)N2CCOCC2)cc1NC(=O)C1CSC2(C)CCC(=O)N12 (stereo not drawn)	none
CCOc1ccc(-c2c(C(=O)NN=Cc3c[nH]c4ccccc34)nnn2-c2nonc2N)cc1	none (no result: PREPL inhibitor, UBC13 polyUb, Apaf-1 inh)
N=c1c2c(-c3ccccc3)c(-c3ccccc3)n(Cc3ccccc3)c2ncn1CCCn1ccnc1	UCH37 inh 23.6
Cc1ccc(NC(=O)c2cnc(SCC(=O)NCC3CCCO3)n(C)c2=O)cc1C (stereo not drawn)	UBC13 polyUb 71.5
N#CC1=C(N)OC2=C(C(=O)CC(c3ccco3)C2)C1c1ccc(OCc2c(F)cccc2Cl)cc1 (stereo not drawn)	UCH37 inh 32.1
COc1ccc(CNC(=O)C2(CC3CC(c4ccccc4)=NO3)CCN(C(=O)C3CCCC3)CC2)cc1 (stereo not drawn)	UCH37 inh 30.5
CC(=NN)c1c(-c2ccccc2)c2cc(Br)ccc2[nH]c1=O	none (no result: PREPL inhibitor, UBC13 polyUb, Apaf-1 inh)
CCN(CC)c1ccc(C=NN2C(=O)c3ccccc3C2=O)cc1	none (no result: PREPL inhibitor, UBC13 polyUb, Apaf-1 inh)
CC(=O)Nc1ccc(NC(=O)CSc2ncc(C(=O)Nc3ccccc3)c(=O)n2C)cc1	UBC13 polyUb 69.3
Cc1ccccc1-c1cc(C(=O)NCc2cccc(C(F)(F)F)c2)nn1CC1CC(c2cccc([N+](=O)[O-])c2)=NO1 (stereo not drawn)	UCH37 inh 34.8
CCN1C(=O)c2cccc3c(NS(=O)(=O)c4ccc(NC(C)=O)cc4)ccc1c23	none
COc1ccc(CNC(=O)c2ccc3c(=O)n(CCCN4CCCC4=O)c(=S)[nH]c3c2)cc1	none
C=CC#CC[N+]1(CC#Cc2ccccc2)CCOCC1	UCH37 inh 28.8 (no result: PREPL inhibitor, UBC13 polyUb, Apaf-1 inh)
Cc1ccc(-c2nnc(Nc3ccc4c(c3)OCO4)c3ccccc23)cc1S(=O)(=O)NC(C)C	PREPL inhibitor 50.0 (no result: UCH37 inh)
NC(=O)c1cc(N)ccc1N1CCCC1	Apaf-1 inh 43.6
Cc1sc2nc(C)n(N=CN(C)C)c(=O)c2c1C	none (no result: PREPL inhibitor, UBC13 polyUb, Apaf-1 inh)
N#CC(=NNc1ccc(S(=O)(=O)N2CCOCC2)cc1)C(N)=S	UCH37 inh 22.0 (no result: PREPL inhibitor, UBC13 polyUb, Apaf-1 inh)
O=C(COC(=O)c1ccc([N+](=O)[O-])o1)NC1CCCc2ccccc21 (stereo not drawn)	UCH37 inh 20.1
O=C(O)c1ccc2[nH]c3c(c2c1)CCCC3	UCH37 inh 21.0 (no result: PREPL inhibitor)
NC(N)=Nc1cc2ccccc2c2ccccc12	Apaf-1 inh 76.8 (no result: UCH37 inh)
